Assay results reported in ChEMBL document CHEMBL2169872, “(S)-N-(2,5-Dimethylphenyl)-1-(quinoline-8-ylsulfonyl)pyrrolidine-2-carboxamide as a small molecule inhibitor probe for the study of respiratory syncytial virus infection” (J Med Chem, 2012).
≈ marks a conversion by molar mass, not a printed value.

Tests used:
[1] = tested on: Respiratory syncytial virus; experiment: Antiviral activity against Respiratory syncytial virus Long infected in human Hep2 cells assessed as reduction in virus-induced cytopathogenicity by Cell Titer-Glo assay; format: functional, organism-based; settings: HEp-2
[2] = tested on: HEp-2; experiment: Cytotoxicity against human Hep2 cells by Cell Titer-Glo assay; format: cell-based
[3] = Selectivity index, ratio of CC50 for human Hep2 cells to EC50 for Respiratory syncytial virus Long infected in human Hep2 cells
[4] = tested on: Respiratory syncytial virus; experiment: Antiviral activity against Respiratory syncytial virus Long infected in human Hep2 cells assessed as log reduction in virus titer at 25 uM by virus plaque reduction assay; format: functional, HEp-2
[5] = Aqueous solubility in PBS buffer; format: physicochemical
[6] = Chemical stability in 50% PBS/50% acetonitrile solution assessed as unchanged parent compound remaining after 48 hrs; format: physicochemical; settings: read-out: Stability
[7] = tested on: Respiratory syncytial virus; experiment: Antiviral activity against Respiratory syncytial virus Long infected in human Hep2 cells assessed as post infection time duration of protection against virus-induced cytopathogenicity by Cell Titer-Glo assay; format: functional, HEp-2
In short: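 HEp-2 cells seeded at 10 000 cells/well, held 24 h at 37 °C, 5% CO2, then infected with hRSV Long at MOI 3.0 at time 0. Compound added at 25 μM final, in triplicate, at −1, 0, 1, 2, 3, 5, 7, 21 or 24 h pi. Incubated 6 days at 37 °C, 5% CO2. Read by Cell Titer-Glo luminescence after 30 min room-temperature equilibration and 10 min reagent incubation. Uninfected and infected untreated wells served as controls.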

[8] = tested on: Respiratory syncytial virus; experiment: Antiviral activity against Respiratory syncytial virus Long infected in human Hep2 cells assessed as protection against virus-induced cytopathogenicity by measuring cell viability at 24 hrs post infection by Cell Titer-Glo assay; format: functional, HEp-2
In short: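 HEp-2 cells seeded at 10 000/well and held 24 h at 37 °C, 5% CO₂, then infected at time 0 with hRSV Long at MOI 3.0. Compound added at 25 μM final, in triplicate, at −1 to 24 h post-infection. After 6 days at 37 °C, plates were brought to room temperature and Cell Titer-Glo luminescence read after 10 min. Cell-only and virus-only controls were included.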

[9] = tested on: HEp-2; experiment: Cytotoxicity against uninfected human Hep2 cells assessed as cell viability at 25 uM measured after 144 hrs by Cell Titer-Glo assay; format: cell-based; settings: hep-2, 144 h
In short: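 Uninfected HEp-2 cells were given compound at 25 μM at time point 0. Viability was read by Cell Titer-Glo after 144 h.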

## Cc1ccc(NC(=O)CN(C)S(=O)(=O)c2cccc3cccnc23)c(C)c1
[1]
  EC50: > 50 µM
[2]
  CC50: > 50 µM

## Cc1ccc(NC(=O)[C@H]2CCCN2S(=O)(=O)c2cccc3cccnc23)c(C)c1
[1]
  EC50: > 50 µM
[2]
  CC50: 38.1 µM
[3]
  selectivity ratio: 0.8

## Cc1ccc(NC(=O)[C@@H]2CCCN2S(=O)(=O)c2cccc3cccnc23)c(C)c1
[1]
  EC50: 2.7 µM
[2]
  CC50: 31.8 µM
[3]
  selectivity ratio: 11.8
[4]
  FC: 1

## Cc1ccc(NC(=O)CNS(=O)(=O)c2cccc3cccnc23)c(C)c1
[1]
  EC50: > 50 µM
[2]
  CC50: > 50 µM

## Cc1ccc(NC(=O)C(C)NS(=O)(=O)c2cccc3cccnc23)c(C)c1 (configuration not stated)
[1]
  EC50: > 50 µM
[2]
  CC50: > 50 µM

## Cc1ccccc1NC(=O)[C@@H]1CCCN1S(=O)(=O)c1cccc2cccnc12
[1]
  EC50: 23.8 µM
[2]
  CC50: > 50 µM

## Cc1cccc(NC(=O)[C@@H]2CCCN2S(=O)(=O)c2cccc3cccnc23)c1
[1]
  EC50: > 50 µM
[2]
  CC50: 25.5 µM

## Cc1ccc(NC(=O)[C@@H]2CCCN2S(=O)(=O)c2cccc3cccnc23)cc1
[1]
  EC50: > 50 µM
[2]
  CC50: 31.7 µM

## O=C(Nc1ccccc1)[C@@H]1CCCN1S(=O)(=O)c1cccc2cccnc12
[1]
  EC50: > 50 µM
[2]
  CC50: 35.6 µM

## CCc1ccccc1NC(=O)[C@@H]1CCCN1S(=O)(=O)c1cccc2cccnc12
[1]
  EC50: 21.2 µM
[2]
  CC50: > 50 µM

## CC(C)c1ccccc1NC(=O)[C@@H]1CCCN1S(=O)(=O)c1cccc2cccnc12
[1]
  EC50: 17.6 µM
[2]
  CC50: 29.9 µM

## Cc1ccnc(C)c1NC(=O)[C@@H]1CCCN1S(=O)(=O)c1cccc2cccnc12
[1]
  EC50: > 50 µM
[2]
  CC50: > 50 µM

## Cc1cc(C)cc(NC(=O)[C@@H]2CCCN2S(=O)(=O)c2cccc3cccnc23)c1
[1]
  EC50: > 50 µM
[2]
  CC50: 31.3 µM

## O=C(Nc1ccc(Cl)cc1Cl)[C@@H]1CCCN1S(=O)(=O)c1cccc2cccnc12
[1]
  EC50: > 50 µM
[2]
  CC50: > 50 µM

## Cc1ccc(C)c(NC(=O)[C@@H]2CCCN2S(=O)(=O)c2cccc3cccnc23)c1
[1]
  EC50: 2.3 µM
[2]
  CC50: 30.9 µM
[4]
  FC: 2
[5]
  solubility: 92.7 µg/mL (≈ 226 µM)
[6]
  remaining at 48 h: 95.4%
[7]
  Time: 1 h
[8]
  Activity: 26%

## Cc1cccc(C)c1NC(=O)[C@@H]1CCCN1S(=O)(=O)c1cccc2cccnc12
[1]
  EC50: > 50 µM
[2]
  CC50: > 50 µM

## Cc1ccc(Cl)cc1NC(=O)[C@@H]1CCCN1S(=O)(=O)c1cccc2cccnc12
[1]
  EC50: 2.2 µM
[2]
  CC50: 10 µM

## Cc1ccc(C(F)(F)F)cc1NC(=O)[C@@H]1CCCN1S(=O)(=O)c1cccc2cccnc12
[1]
  EC50: > 50 µM
[2]
  CC50: 4.8 µM

## COc1ccc(C)c(NC(=O)[C@@H]2CCCN2S(=O)(=O)c2cccc3cccnc23)c1
[1]
  EC50: 4.2 µM
[2]
  CC50: 44.2 µM
[4]
  FC: 1
[9]
  Activity: 88%

## Cc1ccc(C(C)C)cc1NC(=O)[C@@H]1CCCN1S(=O)(=O)c1cccc2cccnc12
[1]
  EC50: > 50 µM
[2]
  CC50: 9.7 µM

## Cc1ccc(C(C)(C)C)cc1NC(=O)[C@@H]1CCCN1S(=O)(=O)c1cccc2cccnc12
[1]
  EC50: > 50 µM
[2]
  CC50: 6.5 µM

## Cc1ccc(Cl)c(NC(=O)[C@@H]2CCCN2S(=O)(=O)c2cccc3cccnc23)c1
[1]
  EC50: > 50 µM
[2]
  CC50: > 50 µM

## COc1ccc(C)cc1NC(=O)[C@@H]1CCCN1S(=O)(=O)c1cccc2cccnc12
[1]
  EC50: > 50 µM
[2]
  CC50: > 50 µM

## Cc1cc(NC(=O)[C@@H]2CCCN2S(=O)(=O)c2cccc3cccnc23)n(C(C)(C)C)n1
[1]
  EC50: > 50 µM
[2]
  CC50: > 50 µM

## Cc1ccc(NC(=O)C2CCCN2S(=O)(=O)c2cccc3cccnc23)c(C)c1 (racemic)
[1]
  EC50: 5 µM
[2]
  CC50: 31.5 µM
[3]
  selectivity ratio: 6.3
[4]
  FC: 2.1

## NC(=O)c1ncn([C@@H]2O[C@H](CO)[C@@H](O)[C@H]2O)n1 [RIBAVIRIN]
[1]
  EC50: 28.4 µM
[2]
  CC50: 114 µM
[4]
  FC: 2.5
[9]
  Activity: 90%
[7]
  Time: 7 h
